Values after ≈ are worked out from the molar mass of the structure shown.
How the values were obtained:
[1] = tested on: Mycobacterium tuberculosis; assay: Antitubercular activity against Mycobacterium tuberculosis H37Rv in Middlebrook 7H9 broth with glucose after 7 to 14 days by broth microdilution method; assay type: functional
Summary of the method: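 Broth microdilution of H37Rv in 7H9 with 0.8 g/L NaCl, 5 g/L BSA fraction V, 4 g/L glucose and 0.05% Tyloxapol. Run in quadruplicate from DMSO stocks with DMSO controls; isoniazid positive control.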

[2] = tested on: Mycobacterium tuberculosis; assay: Antitubercular activity against Mycobacterium tuberculosis H37Rv in Middlebrook 7H9 broth with butyrate after 7 to 14 days by broth microdilution method; assay type: functional
[3] = tested on: Mycobacterium tuberculosis; assay: Antitubercular activity against Mycobacterium tuberculosis H37Rv in GAST media with glycerol and alanine after 7 to 14 days by broth microdilution method; assay type: functional
[4] = tested on: Vero; assay: Cytotoxicity against african green monkey Vero cells after 72 hrs by MTT assay; assay type: cell-based; conditions: Chlorocebus sabaeus
Summary of the method: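 Vero (CCL-81) cells in MEM with 10% FBS, penicillin-streptomycin and Glutamax, seeded at 3.0×10⁴ per well and left to adhere overnight. Compounds added from DMSO at final 100–0.16 μM, triplicate, for 72 h at 37 °C, 4.5% CO2. Then MTT 1.0 mg/mL in phenol-red-free RPMI for 3 h, formazan dissolved in isopropanol, A570 minus A690. Viability taken relative to DMSO control; EC50 from dose-response curves.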

[5] = Therapeutic index, ratio of EC50 for african green monkey Vero cells to MIC for Mycobacterium tuberculosis H37Rv; assay type: cell-based; conditions: read-out: TI

| Structure (SMILES) | MIC99 [1] | MIC99 [2] | MIC99 [3] | EC50 [4] | selectivity ratio [5] |
| --- | --- | --- | --- | --- | --- |
| COc1ccc(OC)c(Nc2nc(-c3ccccn3)cs2)c1 | > 50 µM | > 50 µM | > 12.5 µM |  |  |
| Oc1ccccc1Nc1nc(-c2ccccn2)cs1 | 50 µM (≈ 13.5 µg/mL) | 25 µM (≈ 6.73 µg/mL) | > 12.5 µM |  |  |
| Cc1cccc(Nc2nc(-c3ccccn3)cs2)n1 | 6.3 µM (≈ 1.69 µg/mL) | 3.1 µM (≈ 0.832 µg/mL) | 0.78 µM (≈ 0.209 µg/mL) |  |  |
| O=C(Nc1nc(-c2ccccn2)cs1)c1ccc(Cl)cc1 | 1.6 µM (≈ 0.505 µg/mL) | 0.78 µM (≈ 0.246 µg/mL) | 0.39 µM (≈ 0.123 µg/mL) |  |  |
| O=C(Nc1nc(-c2ccccn2)cs1)c1ccc(F)cc1 | 0.39 µM (≈ 0.117 µg/mL) | 0.19 µM (≈ 0.0569 µg/mL) | 0.098 µM (≈ 0.0293 µg/mL) | 2500 nM |  |
| O=C(Nc1nc(-c2ccccc2)cs1)c1ccccc1 | > 25 µM |  | ≥ 25 µM |  |  |
| O=C(Nc1nc(-c2ccccn2)cs1)c1ccc(OCc2ccccc2)cc1 | 0.19 µM (≈ 0.0736 µg/mL) |  | 0.098 µM (≈ 0.038 µg/mL) | 2300 nM | 6 |
| O=C(Nc1nc(-c2ccccn2)cs1)c1ccncc1 | 1.6 µM (≈ 0.452 µg/mL) | 3.1 µM (≈ 0.875 µg/mL) | 0.78 µM (≈ 0.22 µg/mL) |  |  |
| O=C(Nc1nc(-c2ccccn2)cs1)c1ccsc1 | 1.6 µM (≈ 0.46 µg/mL) | 3.1 µM (≈ 0.891 µg/mL) | 0.78 µM (≈ 0.224 µg/mL) |  |  |
| Cc1ccc(Nc2nc(-c3ccccn3)cs2)c(C)c1 | 12.5 µM (≈ 3.52 µg/mL) | 12.5 µM (≈ 3.52 µg/mL) | 6.3 µM (≈ 1.77 µg/mL) |  |  |
| Cc1cccc(Nc2nc(-c3ccccn3)cs2)c1C | 12.5 µM (≈ 3.52 µg/mL) | 12.5 µM (≈ 3.52 µg/mL) | 3.1 µM (≈ 0.872 µg/mL) |  |  |
| CCCCCCCC(=O)Nc1nc(-c2ccccn2)cs1 | 6.3 µM (≈ 1.91 µg/mL) | 6.3 µM (≈ 1.91 µg/mL) | 0.78 µM (≈ 0.237 µg/mL) |  |  |
| Cc1cccc(Nc2nc(-c3ccccn3)cs2)c1 | 25 µM (≈ 6.68 µg/mL) | 12.5 µM (≈ 3.34 µg/mL) | 6.3 µM (≈ 1.68 µg/mL) |  |  |
| O=C(Nc1nc(-c2ccccn2)cs1)c1ccc(F)cc1F | 0.39 µM (≈ 0.124 µg/mL) |  | 0.19 µM (≈ 0.0603 µg/mL) | 7300 nM | 9 |
| O=C(Nc1nc(-c2ccccn2)cs1)c1cscn1 | > 50 µM | > 50 µM | > 50 µM |  |  |
| COc1cccc(C(=O)Nc2nc(-c3ccccn3)cs2)c1 | 0.19 µM (≈ 0.0592 µg/mL) |  | 0.098 µM (≈ 0.0305 µg/mL) | 2800 nM | 7 |
| CCCC(=O)Nc1nc(-c2ccccn2)cs1 | 12 µM (≈ 2.97 µg/mL) | 25 µM (≈ 6.18 µg/mL) | 12.5 µM (≈ 3.09 µg/mL) |  |  |
| O=C(Nc1nc(-c2ccccn2)co1)c1ccccc1 | 25 µM (≈ 6.63 µg/mL) |  | 25 µM (≈ 6.63 µg/mL) |  |  |
| O=C(Nc1nc(-c2ccccn2)cs1)c1cccc([N+](=O)[O-])c1 | 1.6 µM (≈ 0.522 µg/mL) |  | 0.78 µM (≈ 0.255 µg/mL) |  |  |
| c1ccc(Nc2nc(-c3ccccn3)cs2)nc1 | 0.78 µM (≈ 0.198 µg/mL) | 0.39 µM (≈ 0.0992 µg/mL) | 0.39 µM (≈ 0.0992 µg/mL) |  |  |
| O=C(Nc1nc(-c2cscn2)cs1)c1ccccc1 | > 25 µM |  | ≥ 25 µM |  |  |

| Structure (SMILES) | MIC99 [1] | MIC99 [2] | MIC99 [3] | EC50 [4] | selectivity ratio [5] |
| --- | --- | --- | --- | --- | --- |
| Cc1ccccc1Nc1nc(-c2ccccn2)cs1 | 12.5 µM (≈ 3.34 µg/mL) | 12.5 µM (≈ 3.34 µg/mL) | 3.1 µM (≈ 0.829 µg/mL) |  |  |
| O=C(Nc1nnc(-c2ccccn2)o1)c1ccccc1F | 12.5 µM (≈ 3.55 µg/mL) |  | 6.25 µM (≈ 1.78 µg/mL) |  |  |
| O=C(Nc1ccccc1)c1nc(-c2ccccn2)cs1 | > 25 µM |  | > 25 µM |  |  |
| O=C(Nc1cc(-c2ccccn2)cs1)c1ccccc1 | > 25 µM |  | 12.5 µM (≈ 3.5 µg/mL) |  |  |
| FC(F)(F)c1cccc(Nc2nc(-c3ccccn3)cs2)c1 | 25 µM (≈ 8.03 µg/mL) | 25 µM (≈ 8.03 µg/mL) | > 12.5 µM |  |  |
| O=C(Nc1nc(-c2ccccn2)cs1)c1ccccc1Cl | 0.39 µM (≈ 0.123 µg/mL) | 0.19 µM (≈ 0.06 µg/mL) |  | 2000 nM | 1 |
| CC(=O)c1ccc(C(=O)Nc2nc(-c3ccccn3)cs2)cc1 | 0.39 µM (≈ 0.126 µg/mL) | 0.19 µM (≈ 0.0614 µg/mL) |  | 10500 nM |  |
| Cc1ccccc1C(=O)Nc1nc(-c2ccccn2)cs1 | 0.39 µM (≈ 0.115 µg/mL) | 0.19 µM (≈ 0.0561 µg/mL) |  | 6300 nM | 16 |
| O=C(Nc1nc(-c2ccccn2)cs1)c1ccccc1O | 1.6 µM (≈ 0.476 µg/mL) | 1.6 µM (≈ 0.476 µg/mL) | 0.19 µM (≈ 0.0565 µg/mL) |  |  |
| c1ccc(Nc2nc(-c3ccccn3)cs2)cc1 | 25 µM (≈ 6.33 µg/mL) | 12.5 µM (≈ 3.17 µg/mL) | 12.5 µM (≈ 3.17 µg/mL) |  |  |
| Fc1cccc(Nc2nc(-c3ccccn3)cs2)c1 | 25 µM (≈ 6.78 µg/mL) | 25 µM (≈ 6.78 µg/mL) | > 12.5 µM |  |  |
| O=C(Nc1nc(-c2ccccn2)cs1)C1CCC1 | 12.5 µM (≈ 3.24 µg/mL) | 6.3 µM (≈ 1.63 µg/mL) | 6.3 µM (≈ 1.63 µg/mL) |  |  |
| O=C(Nc1nc(-c2ccccn2)cs1)C1CCCCC1 | 6.3 µM (≈ 1.81 µg/mL) | 3.1 µM (≈ 0.891 µg/mL) | 1.6 µM (≈ 0.46 µg/mL) |  |  |
| O=C(Nc1nc(-c2ccccn2)c[nH]1)c1ccccc1 | 25 µM (≈ 6.61 µg/mL) |  | 3.13 µM (≈ 0.827 µg/mL) |  |  |
| Fc1ccc(Nc2nc(-c3ccccn3)cs2)cc1 | 25 µM (≈ 6.78 µg/mL) | 25 µM (≈ 6.78 µg/mL) | 12.5 µM (≈ 3.39 µg/mL) |  |  |
| Fc1ccccc1Nc1nc(-c2ccccn2)cs1 | 50 µM (≈ 13.6 µg/mL) | 25 µM (≈ 6.78 µg/mL) | > 12.5 µM |  |  |
| O=C(Nc1nc(-c2ccccn2)cs1)c1cccnc1Cl | 0.39 µM (≈ 0.124 µg/mL) |  | 0.19 µM (≈ 0.0602 µg/mL) | 1900 nM | 2 |
| CCCCCC(=O)Nc1nc(-c2ccccn2)cs1 | 6.3 µM (≈ 1.73 µg/mL) | 3.1 µM (≈ 0.854 µg/mL) | 3.1 µM (≈ 0.854 µg/mL) |  |  |
| FC(F)(F)c1ccccc1Nc1nc(-c2ccccn2)cs1 | 12 µM (≈ 3.86 µg/mL) | 6.3 µM (≈ 2.02 µg/mL) | 6.3 µM (≈ 2.02 µg/mL) |  |  |
| CN(C(=O)c1ccccc1)c1nc(-c2ccccn2)cs1 | > 25 µM |  | ≥ 25 µM |  |  |
| O=C(Nc1nc(-c2ccccn2)cs1)c1ccco1 | 3.1 µM (≈ 0.841 µg/mL) | 6.3 µM (≈ 1.71 µg/mL) | 1.6 µM (≈ 0.434 µg/mL) |  |  |

| Structure (SMILES) | MIC99 [1] | MIC99 [2] | MIC99 [3] | EC50 [4] | selectivity ratio [5] |
| --- | --- | --- | --- | --- | --- |
| FC(F)(F)c1ccc(Nc2nc(-c3ccccn3)cs2)cc1 | 25 µM (≈ 8.03 µg/mL) | 12.5 µM (≈ 4.02 µg/mL) | ≥ 12.5 µM |  |  |
| O=C(Nc1nc(-c2ccccn2)cs1)c1ccccc1Br | 0.39 µM (≈ 0.14 µg/mL) |  | 0.098 µM (≈ 0.0353 µg/mL) | 3500 nM |  |
| O=C(Nc1nc(-c2ccccn2)cs1)c1cccnc1 | 6.3 µM (≈ 1.78 µg/mL) | 3.1 µM (≈ 0.875 µg/mL) | > 12.5 µM |  |  |
| O=C(Nc1nc(-c2ccccn2)cs1)c1ccccc1[N+](=O)[O-] | 1.6 µM (≈ 0.522 µg/mL) |  | 0.78 µM (≈ 0.255 µg/mL) |  |  |
| Cc1cccc(C)c1Nc1nc(-c2ccccn2)cs1 | 12.5 µM (≈ 3.52 µg/mL) | 12.5 µM (≈ 3.52 µg/mL) | 3.1 µM (≈ 0.872 µg/mL) |  |  |
| O=C(Nc1nc(-c2ccccn2)cs1)c1ccccc1F | 1.6 µM (≈ 0.479 µg/mL) | 0.39 µM (≈ 0.117 µg/mL) | 1.6 µM (≈ 0.479 µg/mL) |  |  |
| O=C(Nc1nc(-c2ccccn2)cs1)c1ccc(F)c(F)c1 | 1.6 µM (≈ 0.508 µg/mL) | 3.1 µM (≈ 0.984 µg/mL) | 0.39 µM (≈ 0.124 µg/mL) |  |  |
| O=C(Nc1nc(-c2ccccn2)cs1)c1c(F)cccc1Cl | 0.78 µM (≈ 0.26 µg/mL) | 0.39 µM (≈ 0.13 µg/mL) | 0.19 µM (≈ 0.0634 µg/mL) | 1300 nM |  |
| Clc1ccc(Nc2nc(-c3ccccn3)cs2)nc1 | 1.6 µM (≈ 0.462 µg/mL) | 1.6 µM (≈ 0.462 µg/mL) | 0.39 µM (≈ 0.113 µg/mL) |  |  |
| O=C(Nc1nc(-c2ccccn2)cs1)c1ccoc1 | 3.1 µM (≈ 0.841 µg/mL) | 6.3 µM (≈ 1.71 µg/mL) |  |  |  |
| COc1ccc(Nc2nc(-c3ccccn3)cs2)c(OC)c1 | 6.3 µM (≈ 1.97 µg/mL) | 6.3 µM (≈ 1.97 µg/mL) | > 12.5 µM |  |  |
| CCCCCCCCCC(=O)Nc1nc(-c2ccccn2)cs1 | 6.3 µM (≈ 2.09 µg/mL) | 3.1 µM (≈ 1.03 µg/mL) | 1.6 µM (≈ 0.53 µg/mL) |  |  |
| O=C(Nc1nc(-c2ccccn2)cs1)C1CC1 | 12 µM (≈ 2.94 µg/mL) | 12.5 µM (≈ 3.07 µg/mL) | 6.3 µM (≈ 1.55 µg/mL) |  |  |
| O=C(Nc1nc(-c2ccccn2)cs1)C1CCCC1 | 12.5 µM (≈ 3.42 µg/mL) | 3.1 µM (≈ 0.847 µg/mL) |  |  |  |
| O=C(Nc1nc(-c2cnccn2)cs1)c1ccccc1 | > 25 µM |  | > 25 µM |  |  |
| CC1CC1C(=O)Nc1nc(-c2ccccn2)cs1 (centres undefined) | 6.3 µM (≈ 1.63 µg/mL) | > 50 µM |  |  |  |
| O=C(Nc1nc(-c2ccccn2)cs1)c1cccs1 | 1.6 µM (≈ 0.46 µg/mL) |  |  |  |  |
| O=C(Nc1nnc(-c2ccccn2)s1)c1ccccc1F | > 6.25 µM |  | > 6.25 µM |  |  |
| Cc1ccc(Nc2nc(-c3ccccn3)cs2)cc1 | 12.5 µM (≈ 3.34 µg/mL) | 12.5 µM (≈ 3.34 µg/mL) | 6.3 µM (≈ 1.68 µg/mL) |  |  |

Reference: ChEMBL document CHEMBL2440116, “Structure-activity relationships of 2-aminothiazoles effective against Mycobacterium tuberculosis” (Bioorg Med Chem, 2013)
